The values below come from ChEMBL document CHEMBL3351639, “Fluorinated analogues of marsanidine, a highly α2-AR/imidazoline I1 binding site-selective hypotensive agent. Synthesis and biological activities” (Eur J Med Chem, 2014).

Each structure is given as a SMILES string.

Experiment [1] has as its target T1, Alpha-2A adrenergic receptor (Homo sapiens, UniProt P08913).
T1 sequence (P08913 whole entry): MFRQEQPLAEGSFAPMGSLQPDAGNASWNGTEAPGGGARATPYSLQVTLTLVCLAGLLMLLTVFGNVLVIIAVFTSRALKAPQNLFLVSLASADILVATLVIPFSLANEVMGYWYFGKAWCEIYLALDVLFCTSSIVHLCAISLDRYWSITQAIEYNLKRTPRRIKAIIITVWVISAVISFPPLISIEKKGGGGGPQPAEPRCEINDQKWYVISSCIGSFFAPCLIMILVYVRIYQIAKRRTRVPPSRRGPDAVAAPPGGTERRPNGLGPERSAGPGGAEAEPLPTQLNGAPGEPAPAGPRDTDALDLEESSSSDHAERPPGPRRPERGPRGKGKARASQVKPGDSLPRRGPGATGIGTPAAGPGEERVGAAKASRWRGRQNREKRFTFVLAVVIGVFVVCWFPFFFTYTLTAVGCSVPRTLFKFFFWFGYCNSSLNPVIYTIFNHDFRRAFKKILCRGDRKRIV
In words: Agonist activity at human alpha2A adrenoceptor expressed in CHO-K1 cells after 30 mins by [35S]GTPgammaS binding assay. The experiment is classed as functional, cell-based. The method in brief: (§1)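 Membranes from CHO cells stably expressing human α2A-AR (5 µg protein) were incubated with 7 or 8 serial dilutions of compound and 0.1 nM [35S]GTPγS. Buffer: 25 mM Tris, 1 mM EDTA, 5 mM MgCl2, 20 mM NaCl, 1 µM GDP, 1 mM DTT, 30 µM ascorbic acid, pH 7.4. Incubation 30 min at RT, then vacuum filtration and scintillation counting. Run in duplicate, at least 3 repeats.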
(GTPγS resists hydrolysis and so accumulates on activated G proteins.)

The target of experiment [2] is T1, Alpha-2A adrenergic receptor. Put plainly: Displacement of [3H]RS-79948-197 from human alpha2A adrenoceptor expressed in CHO-K1 cells after 45 mins by liquid scintillation counting. It is filed as cell-based. The method in brief: (§2)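 Membranes from CHO-K1 cells stably expressing each human α2-AR subtype (6–10 µg protein). Used 0.2 nM [3H]RS-79948-197 and 8 serial dilutions of competitor in 50 mM potassium phosphate, pH 7.4. Non-specific binding defined with 100 µM oxymetazoline. Filtration, then scintillation counting. Run in duplicate, at least 3 repeats. One-site nonlinear fit; IC50 converted to Ki by Cheng-Prusoff.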
(In general: Loss of bound radioactivity is the signal in a displacement assay; it reports binding, not function.)

The target of experiment [3] is T2, Alpha-2A adrenergic receptor (Homo sapiens) (UniProt P08913).
T2 sequence (whole entry): T1 sequence (P08913 whole entry)
Put plainly: Intrinsic activity at human alpha2A adrenoceptor expressed in CHO-K1 cells after 30 mins by [35S]GTPgammaS binding assay relative to norepinephrine. The experiment is classed as functional, cell-based. Summed up:
as §1

Experiment [4] concerns the target T3, Alpha-2C adrenergic receptor (Homo sapiens, UniProt P18825).
T3 sequence (P18825 whole entry): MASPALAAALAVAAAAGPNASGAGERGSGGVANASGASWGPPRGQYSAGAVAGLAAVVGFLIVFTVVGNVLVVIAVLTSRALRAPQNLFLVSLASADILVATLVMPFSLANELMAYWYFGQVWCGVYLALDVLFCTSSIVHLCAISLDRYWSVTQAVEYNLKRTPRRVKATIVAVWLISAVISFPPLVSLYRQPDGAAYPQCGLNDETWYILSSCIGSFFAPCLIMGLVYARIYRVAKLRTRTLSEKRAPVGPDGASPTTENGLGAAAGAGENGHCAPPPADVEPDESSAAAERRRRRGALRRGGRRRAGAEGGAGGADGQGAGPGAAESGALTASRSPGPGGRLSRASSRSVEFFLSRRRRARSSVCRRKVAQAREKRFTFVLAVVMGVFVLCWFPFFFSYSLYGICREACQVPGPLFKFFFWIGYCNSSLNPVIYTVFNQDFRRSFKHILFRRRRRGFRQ
Put plainly: Displacement of [3H]RS-79948-197 from human alpha2C adrenoceptor expressed in CHO-K1 cells after 45 mins by liquid scintillation counting. It is filed as cell-based. Summed up:
as §2

The target of experiment [5] is T4, Adrenergic receptor alpha-2 (Rattus norvegicus, UniProt P22086+P19328+P22909).
T4 sequence (P22086 whole entry): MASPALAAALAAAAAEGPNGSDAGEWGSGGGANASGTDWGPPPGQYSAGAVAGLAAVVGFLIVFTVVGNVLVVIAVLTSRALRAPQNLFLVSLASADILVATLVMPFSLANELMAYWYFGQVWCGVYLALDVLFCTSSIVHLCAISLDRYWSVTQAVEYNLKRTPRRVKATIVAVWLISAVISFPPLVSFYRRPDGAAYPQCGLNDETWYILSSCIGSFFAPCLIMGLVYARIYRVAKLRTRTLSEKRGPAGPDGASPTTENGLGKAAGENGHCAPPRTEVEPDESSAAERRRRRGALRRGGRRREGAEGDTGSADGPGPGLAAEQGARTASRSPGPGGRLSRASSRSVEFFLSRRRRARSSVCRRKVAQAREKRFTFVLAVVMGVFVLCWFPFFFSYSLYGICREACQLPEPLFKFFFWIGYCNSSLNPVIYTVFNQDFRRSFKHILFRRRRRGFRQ
T4 sequence (P19328 whole entry): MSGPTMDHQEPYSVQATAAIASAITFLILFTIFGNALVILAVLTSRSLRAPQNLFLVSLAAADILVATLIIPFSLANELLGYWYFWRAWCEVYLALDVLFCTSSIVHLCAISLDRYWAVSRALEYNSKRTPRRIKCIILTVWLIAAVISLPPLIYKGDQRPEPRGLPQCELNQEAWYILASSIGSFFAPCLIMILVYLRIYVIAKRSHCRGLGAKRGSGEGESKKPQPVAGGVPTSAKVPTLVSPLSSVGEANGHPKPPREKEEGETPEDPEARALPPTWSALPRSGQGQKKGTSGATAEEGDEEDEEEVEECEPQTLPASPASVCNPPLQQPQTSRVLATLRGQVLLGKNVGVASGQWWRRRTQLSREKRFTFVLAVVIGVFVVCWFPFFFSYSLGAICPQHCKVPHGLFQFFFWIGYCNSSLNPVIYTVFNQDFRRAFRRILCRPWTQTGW
T4 sequence (P22909 whole entry): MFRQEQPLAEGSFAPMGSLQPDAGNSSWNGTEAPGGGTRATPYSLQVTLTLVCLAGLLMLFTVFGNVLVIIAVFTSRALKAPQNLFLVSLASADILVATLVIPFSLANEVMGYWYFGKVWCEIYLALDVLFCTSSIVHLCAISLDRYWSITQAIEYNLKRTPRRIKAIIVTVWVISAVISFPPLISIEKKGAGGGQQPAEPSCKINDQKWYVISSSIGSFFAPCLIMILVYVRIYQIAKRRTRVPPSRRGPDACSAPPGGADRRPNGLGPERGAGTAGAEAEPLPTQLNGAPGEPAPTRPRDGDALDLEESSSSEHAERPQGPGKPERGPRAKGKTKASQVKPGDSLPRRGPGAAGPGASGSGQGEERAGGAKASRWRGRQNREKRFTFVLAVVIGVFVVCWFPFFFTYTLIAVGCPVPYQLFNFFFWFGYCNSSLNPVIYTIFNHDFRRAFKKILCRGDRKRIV
Put plainly: Displacement of [3H]RX821002 from alpha2-adrenoceptor in Sprague-Dawley rat brain membranes after 45 mins by liquid scintillation counting. The experiment is classed as cell membranes, Membrane. Summed up: (§3)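 Crude P2 membranes from brains of male Sprague-Dawley rats (250–280 g), 0.2–0.3 mg protein. Radioligand 1 nM [3H]RX821002 (α2) or [3H]prazosin (α1); 11 concentrations of compound, 0.1 nM–100 µM. Non-specific binding: 10 µM rauwolscine (α2) or 10 µM phenylephrine (α1). Triplicate incubation, RT, 45 min. PEI-soaked glass-fibre filtration, then scintillation counting. Ki by Cheng-Prusoff; 3–4 experiments, or one for low-affinity compounds.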

In experiment [6] the target is T5, Alpha-2B adrenergic receptor (Homo sapiens, UniProt P18089).
T5 sequence (P18089 whole entry): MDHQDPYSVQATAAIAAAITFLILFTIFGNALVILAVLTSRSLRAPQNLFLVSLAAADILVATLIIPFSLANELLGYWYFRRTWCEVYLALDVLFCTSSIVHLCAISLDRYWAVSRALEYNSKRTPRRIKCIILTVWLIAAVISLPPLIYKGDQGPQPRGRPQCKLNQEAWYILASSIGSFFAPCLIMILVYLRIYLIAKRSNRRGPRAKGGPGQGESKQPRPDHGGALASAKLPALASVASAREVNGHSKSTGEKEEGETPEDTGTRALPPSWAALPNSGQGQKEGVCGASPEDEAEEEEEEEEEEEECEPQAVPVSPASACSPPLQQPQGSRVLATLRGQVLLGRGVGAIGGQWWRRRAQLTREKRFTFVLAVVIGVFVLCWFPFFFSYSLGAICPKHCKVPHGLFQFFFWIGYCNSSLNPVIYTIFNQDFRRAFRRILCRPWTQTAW
In words: Displacement of [3H]RS-79948-197 from human alpha2B adrenoceptor expressed in CHO-K1 cells after 45 mins by liquid scintillation counting. It is filed as cell-based. The method in brief:
as §2

The nature of experiment [7]: Displacement of […] from imidazoline I2 receptor in Sprague-Dawley rat kidney membranes after 45 mins by liquid scintillation counting. It is filed as cell membranes, Membrane.
The next experiment deals with Nischarin (Rattus norvegicus, UniProt Q4G017). Put plainly: Displacement of […] from imidazoline I1 receptor in Sprague-Dawley rat kidney membranes after 45 mins by liquid scintillation counting. It is filed as cell membranes, Membrane.
Sequence of Nischarin (Q4G017 whole entry): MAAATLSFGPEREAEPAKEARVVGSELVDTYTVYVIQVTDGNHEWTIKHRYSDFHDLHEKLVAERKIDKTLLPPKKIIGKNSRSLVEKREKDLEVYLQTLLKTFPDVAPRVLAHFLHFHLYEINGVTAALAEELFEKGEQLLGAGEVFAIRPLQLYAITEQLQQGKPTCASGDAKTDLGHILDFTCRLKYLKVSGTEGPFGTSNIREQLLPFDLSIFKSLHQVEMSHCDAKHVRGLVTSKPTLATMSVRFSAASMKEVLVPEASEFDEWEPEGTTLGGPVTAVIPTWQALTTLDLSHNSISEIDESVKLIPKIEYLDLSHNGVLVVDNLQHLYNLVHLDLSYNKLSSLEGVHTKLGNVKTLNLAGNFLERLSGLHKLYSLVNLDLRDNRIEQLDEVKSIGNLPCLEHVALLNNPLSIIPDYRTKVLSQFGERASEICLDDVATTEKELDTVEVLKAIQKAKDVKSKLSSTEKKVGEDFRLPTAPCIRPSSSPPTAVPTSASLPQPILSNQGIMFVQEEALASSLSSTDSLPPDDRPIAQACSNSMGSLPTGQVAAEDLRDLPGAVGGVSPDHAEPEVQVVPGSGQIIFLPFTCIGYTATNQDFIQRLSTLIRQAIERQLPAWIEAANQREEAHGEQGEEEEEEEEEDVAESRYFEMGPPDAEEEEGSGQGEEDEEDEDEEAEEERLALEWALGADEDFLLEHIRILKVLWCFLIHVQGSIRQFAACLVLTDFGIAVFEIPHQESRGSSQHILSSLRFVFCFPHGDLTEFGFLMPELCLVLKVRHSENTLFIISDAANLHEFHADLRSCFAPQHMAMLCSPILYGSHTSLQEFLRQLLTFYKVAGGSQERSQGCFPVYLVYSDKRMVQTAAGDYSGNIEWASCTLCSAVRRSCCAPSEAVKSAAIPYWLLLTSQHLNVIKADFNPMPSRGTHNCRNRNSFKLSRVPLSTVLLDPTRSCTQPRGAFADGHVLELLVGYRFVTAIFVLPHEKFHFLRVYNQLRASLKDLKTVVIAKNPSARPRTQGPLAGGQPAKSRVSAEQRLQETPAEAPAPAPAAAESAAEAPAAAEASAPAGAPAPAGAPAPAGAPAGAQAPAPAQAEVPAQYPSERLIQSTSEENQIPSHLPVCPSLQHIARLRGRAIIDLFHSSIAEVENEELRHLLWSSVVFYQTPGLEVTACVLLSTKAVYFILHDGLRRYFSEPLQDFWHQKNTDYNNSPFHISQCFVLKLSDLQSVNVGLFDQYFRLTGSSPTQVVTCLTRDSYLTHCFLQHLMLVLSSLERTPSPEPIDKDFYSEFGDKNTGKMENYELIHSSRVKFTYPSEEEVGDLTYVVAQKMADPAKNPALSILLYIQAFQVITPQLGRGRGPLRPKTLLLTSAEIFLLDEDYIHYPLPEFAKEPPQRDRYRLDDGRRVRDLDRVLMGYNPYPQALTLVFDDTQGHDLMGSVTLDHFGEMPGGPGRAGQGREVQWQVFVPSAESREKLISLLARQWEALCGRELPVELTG
Experiment [8] has as its target T6, Adrenergic receptor alpha-1 (Rattus norvegicus, UniProt P15823+P23944+P43140).
T6 sequence (P15823 whole entry): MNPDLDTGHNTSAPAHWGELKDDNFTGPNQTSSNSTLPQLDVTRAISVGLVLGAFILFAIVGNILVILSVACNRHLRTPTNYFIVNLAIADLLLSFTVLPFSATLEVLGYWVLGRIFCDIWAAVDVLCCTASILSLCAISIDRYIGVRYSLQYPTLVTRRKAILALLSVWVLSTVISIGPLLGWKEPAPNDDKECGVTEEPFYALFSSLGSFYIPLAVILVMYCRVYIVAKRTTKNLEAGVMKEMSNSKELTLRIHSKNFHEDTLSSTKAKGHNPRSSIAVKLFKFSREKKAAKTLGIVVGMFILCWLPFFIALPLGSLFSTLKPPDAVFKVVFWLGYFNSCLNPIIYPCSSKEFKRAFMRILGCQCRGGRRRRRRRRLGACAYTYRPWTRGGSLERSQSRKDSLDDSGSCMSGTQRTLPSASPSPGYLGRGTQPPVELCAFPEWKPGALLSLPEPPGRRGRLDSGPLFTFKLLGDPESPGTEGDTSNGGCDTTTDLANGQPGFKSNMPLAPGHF
T6 sequence (P23944 whole entry): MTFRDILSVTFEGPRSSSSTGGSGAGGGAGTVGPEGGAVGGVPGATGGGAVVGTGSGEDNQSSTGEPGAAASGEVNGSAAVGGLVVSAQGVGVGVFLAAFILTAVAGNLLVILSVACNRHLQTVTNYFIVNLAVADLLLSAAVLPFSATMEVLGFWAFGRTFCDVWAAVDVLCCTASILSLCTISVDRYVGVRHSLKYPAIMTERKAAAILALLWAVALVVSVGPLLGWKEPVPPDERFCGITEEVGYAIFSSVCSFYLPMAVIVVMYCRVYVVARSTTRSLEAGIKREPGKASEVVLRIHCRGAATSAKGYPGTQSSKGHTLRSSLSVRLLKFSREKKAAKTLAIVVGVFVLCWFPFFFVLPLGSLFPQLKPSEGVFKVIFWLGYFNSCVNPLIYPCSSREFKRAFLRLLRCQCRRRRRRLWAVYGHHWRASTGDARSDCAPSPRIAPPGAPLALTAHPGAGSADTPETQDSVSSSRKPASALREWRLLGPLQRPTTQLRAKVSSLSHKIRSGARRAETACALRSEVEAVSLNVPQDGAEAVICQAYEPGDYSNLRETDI
T6 sequence (P43140 whole entry): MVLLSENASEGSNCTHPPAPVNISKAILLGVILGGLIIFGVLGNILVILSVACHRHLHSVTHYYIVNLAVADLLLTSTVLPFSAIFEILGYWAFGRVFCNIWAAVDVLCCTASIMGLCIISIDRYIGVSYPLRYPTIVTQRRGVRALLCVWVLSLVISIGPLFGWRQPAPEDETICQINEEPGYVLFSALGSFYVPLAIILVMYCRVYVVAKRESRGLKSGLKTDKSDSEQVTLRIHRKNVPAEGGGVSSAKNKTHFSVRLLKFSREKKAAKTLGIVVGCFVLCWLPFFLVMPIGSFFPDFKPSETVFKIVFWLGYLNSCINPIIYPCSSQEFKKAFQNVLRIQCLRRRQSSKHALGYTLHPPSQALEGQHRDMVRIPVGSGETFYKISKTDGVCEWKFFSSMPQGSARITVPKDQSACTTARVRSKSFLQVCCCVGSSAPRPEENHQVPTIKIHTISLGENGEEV
Put plainly: Displacement of [3H]prazosin from alpha1-adrenoceptor in Sprague-Dawley rat brain membranes after 45 mins by liquid scintillation counting. It is filed as cell membranes, Membrane. Summed up:
as §3

As to `c1ccc2c(c1)cnn2N=C1NCCN1` [MARSANIDINE], in experiment [1], the midpoint of the response, the EC50, lay at 93.3 nM. Further, the Ki (commonly a dissociation constant, usually derived from enzyme kinetics or from competition with a known ligand) in experiment [2] was 52 nM; in [4] it was 640 nM; in experiment [5], 14.05 nM; in [6], 79 nM; in [7] it was 16900 nM. Besides, the Intrinsic activity in experiment [3] was 14%.
Turning to `Fc1cccc2c1cnn2CC1=NCCN1`, the 50% inhibitory concentration (IC50) (as a rule, the concentration at which inhibition is half-maximal) on Nischarin is 1770 nM. Further, the Ki came to 187.3 nM in experiment [5], 534.7 nM in [8] and 21.9 nM in experiment [7].
The corresponding values for `Fc1c(F)c(F)c2c(cnn2N=C2NCCN2)c1F` are 5830 nM, 3717 nM, 19793 nM and 22700 nM.
`Fc1cccc2c1cnn2N=C1NCCN1` displayed a concentration for half-maximal inhibition (IC50) on Nischarin of 14800 nM. In addition, the Ki was 416 nM in [5], 3807 nM in experiment [8] and 6180 nM in experiment [7].
